Data: the RNAGym collection of RNA variant scans (doi:10.1126/science.aae0568)
Fewer inactive variants are shown than the library holds.

B1: tRNA (parent)
chain: GUUCCGUUGGCGUAAUGGUAACGCGUCUCCCUCCUAAGGAGAAGACUGCGGGUUCGAGUCCCGUACGGAACG

Variants of: B1
Experiment: yeast fitness relative to wild type (ratio to wild type); higher = fitter; tRNA-Arg(CCU), competitive growth, 37 C, YPD
Procedure, shortened: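 Amplicons of the tRNA-Arg(CCU) gene were sequenced, 100-nucleotide paired-end, from the start population and from each end population of a pooled yeast competition. The competition, in six parallel replicates, lasted 24 hours in YPD at 37°C. Fitness relative to wild type was calculated from changes in genotype frequencies. Genotypes had to have ≥ 100 starting reads, and estimates < 0.5 were set to 0.5.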
For U28A U35C A37C U64A G67A, the yeast fitness was no more than 0.5.
With U28A U35G C62A the yeast fitness was no more than 0.5.
For U28A U54A, the yeast fitness was 0.594.
For U28A U64G, the yeast fitness was 0.709.
U28C A36C gave a yeast fitness of 0.579.
In the case of U28C A36C G67C, the yeast fitness is reported as 0.539.
Variant U28C A37C A40U C55U has a yeast fitness of 0.525.
Work on U28C A37C G56A U59C yielded a yeast fitness of no more than 0.5.
U28C A37C U47C showed a yeast fitness of 0.697.
For U28C A37U A57C A69U A70C, the yeast fitness was no more than 0.5.
U28C A40C gave a yeast fitness of 0.902.
U28C A40G A45C A70U showed a yeast fitness of 0.911.
In the case of U28C A40G A70U, the yeast fitness is reported as 0.603.
With U28C A40G G52C the yeast fitness was no more than 0.5.
U28C A40U gave a yeast fitness of 1.01.
U28C A42C gave a yeast fitness of 0.858.
Work on U28C A42C A43C C55G A57G yielded a yeast fitness of no more than 0.5.
In the case of U28C A42C C55U G68C, the yeast fitness is reported as no more than 0.5.
For U28C A42G C55U A70U, the yeast fitness was no more than 0.5.
In the case of U28C A42G U47A, the yeast fitness is reported as 0.535.
U28C A43C gave a yeast fitness of 0.758.
Work on U28C A43C C46A G48C yielded a yeast fitness of no more than 0.5.
In the case of U28C A43C G44C C61G A65U, the yeast fitness is reported as no more than 0.5.
U28C A43C G67C gave a yeast fitness of 0.528.
Variant U28C A43G has a yeast fitness of 0.976.
In the case of U28C A45C, the yeast fitness is reported as 0.993.
Variant U28C A45C G50A C62U has a yeast fitness of no more than 0.5.
In the case of U28C A45U, the yeast fitness is reported as 0.985.
U28C A45U G48C gave a yeast fitness of 0.638.
U28C A57G showed a yeast fitness of 0.896.
Variant U28C A57U A65U has a yeast fitness of no more than 0.5.
U28C A65G showed a yeast fitness of 0.998.
Variant U28C A70C has a yeast fitness of 0.878.
Variant U28C C29A has a yeast fitness of 0.703.
Work on U28C C29G yielded a yeast fitness of 0.566.
With U28C C29G C30G A36G the yeast fitness was no more than 0.5.
For U28C C29G C62U, the yeast fitness was no more than 0.5.
Variant U28C C31U has a yeast fitness of 0.981.
With U28C C31U C60U the yeast fitness was no more than 0.5.
With U28C C33A A42C A45U A69C the yeast fitness was 0.622.
U28C C33G A40G G51C C61U A65U showed a yeast fitness of no more than 0.5.
For U28C C33G C66A, the yeast fitness was 0.616.
U28C C33G G38A U54C U64G showed a yeast fitness of no more than 0.5.
Work on U28C C33G G38A U64G yielded a yeast fitness of no more than 0.5.
Variant U28C C33U A45U has a yeast fitness of 0.578.
Work on U28C C34G A40G A43G C46G G52A C55U yielded a yeast fitness of 0.613.
For U28C C34U C55U C61A, the yeast fitness was 0.592.
Work on U28C C46A yielded a yeast fitness of 0.992.
In the case of U28C C46G, the yeast fitness is reported as 1.08.
Variant U28C C49G U59C has a yeast fitness of no more than 0.5.
With U28C C49U the yeast fitness was 0.905.
Variant U28C C49U G63U has a yeast fitness of 0.531.
U28C C55U G67C gave a yeast fitness of 0.557.
For U28C C60A, the yeast fitness was 0.632.
U28C C60G gave a yeast fitness of 0.572.
Variant U28C C61G has a yeast fitness of 0.583.
In the case of U28C C61U A69U, the yeast fitness is reported as 0.727.
U28C C62A gave a yeast fitness of 0.746.
U28C C66A gave a yeast fitness of 0.689.
In the case of U28C G38A A40C A45G G48A, the yeast fitness is reported as no more than 0.5.
Work on U28C G38C G51C yielded a yeast fitness of no more than 0.5.
Work on U28C G38C G52A yielded a yeast fitness of no more than 0.5.
With U28C G39C the yeast fitness was 0.578.
Work on U28C G39C G44C G58A yielded a yeast fitness of no more than 0.5.
U28C G41A gave a yeast fitness of 0.783.
For U28C G41C, the yeast fitness was 0.712.
U28C G41C C49A C61U A70U gave a yeast fitness of no more than 0.5.
Work on U28C G41C C60A C66U yielded a yeast fitness of no more than 0.5.
For U28C G44A A57G, the yeast fitness was 0.578.
U28C G48A C60A C62U gave a yeast fitness of no more than 0.5.
U28C G50U showed a yeast fitness of 0.602.
With U28C G51C A65C the yeast fitness was no more than 0.5.
With U28C G52A C61U the yeast fitness was 0.698.
U28C G52A C61U A70C showed a yeast fitness of 0.549.
Work on U28C G56C yielded a yeast fitness of 0.53.
U28C G58C C62G A70U gave a yeast fitness of no more than 0.5.
With U28C G63A A70G the yeast fitness was 0.685.
In the case of U28C G67C, the yeast fitness is reported as 0.845.
For U28C G68C, the yeast fitness was 0.884.
With U28C U32C C62A the yeast fitness was no more than 0.5.
Variant U28C U35A has a yeast fitness of 0.578.
Variant U28C U54G A57C C62U has a yeast fitness of no more than 0.5.
With U28C U54G A70U the yeast fitness was no more than 0.5.
U28C U59G gave a yeast fitness of 0.852.
Variant U28C U64C has a yeast fitness of 0.877.
For U28G A36G, the yeast fitness was 0.712.
For U28G A36G A45G A69U, the yeast fitness was 0.825.
Variant U28G A36G A65U has a yeast fitness of no more than 0.5.
Variant U28G A36G G51A has a yeast fitness of no more than 0.5.
Variant U28G A40C A42G A69C has a yeast fitness of 0.808.
U28G A40U A43U gave a yeast fitness of 0.878.
In the case of U28G A40U U59C, the yeast fitness is reported as 0.576.
U28G A42C A57C showed a yeast fitness of 0.627.
For U28G A43G, the yeast fitness was 0.643.
Variant U28G A45C has a yeast fitness of 0.655.
In the case of U28G A45G G51C A70G, the yeast fitness is reported as no more than 0.5.
For U28G A57C, the yeast fitness was 0.587.
For U28G A57U U59C, the yeast fitness was no more than 0.5.
Variant U28G A65C has a yeast fitness of 0.669.
In the case of U28G A69U, the yeast fitness is reported as 0.789.
In the case of U28G A70G, the yeast fitness is reported as 0.826.
Work on U28G C29A C66U yielded a yeast fitness of no more than 0.5.
U28G C29A G41C A43U gave a yeast fitness of no more than 0.5.
For U28G C29A G41C A43U C66G, the yeast fitness was 0.595.
In the case of U28G C29A G52C A57U, the yeast fitness is reported as no more than 0.5.
In the case of U28G C29G G41A, the yeast fitness is reported as no more than 0.5.
For U28G C30G A40C A42U G67A, the yeast fitness was no more than 0.5.
For U28G C30U, the yeast fitness was 0.693.
In the case of U28G C31A C61U, the yeast fitness is reported as no more than 0.5.
Work on U28G C31G A45U C46G G58A yielded a yeast fitness of 0.529.
Variant U28G C31U A40C A70U has a yeast fitness of no more than 0.5.
For U28G C33A A45C, the yeast fitness was no more than 0.5.
In the case of U28G C33G C49U, the yeast fitness is reported as no more than 0.5.
Variant U28G C33G C49U G68C A69U has a yeast fitness of no more than 0.5.
U28G C34A U35C showed a yeast fitness of no more than 0.5.
U28G C46G C49U showed a yeast fitness of no more than 0.5.
Variant U28G C46G C49U A69C has a yeast fitness of no more than 0.5.
Work on U28G C46G C49U C61A yielded a yeast fitness of no more than 0.5.
In the case of U28G C46G C61U, the yeast fitness is reported as no more than 0.5.
For U28G C60G, the yeast fitness was 0.603.
With U28G C61A the yeast fitness was 0.561.
Variant U28G G38A C60G A65C A69C has a yeast fitness of 0.618.
Work on U28G G38C C62G C66U yielded a yeast fitness of no more than 0.5.
For U28G G41C C55G A70U, the yeast fitness was no more than 0.5.
U28G G41C U53A showed a yeast fitness of no more than 0.5.
For U28G G56C, the yeast fitness was 0.655.
U28G U32A A43C gave a yeast fitness of no more than 0.5.
With U28G U32A G38C A65C G67C the yeast fitness was no more than 0.5.
Variant U28G U35C has a yeast fitness of 0.758.
In the case of U28G U54G A65C G67A, the yeast fitness is reported as no more than 0.5.
Work on U28G U59A A70C yielded a yeast fitness of no more than 0.5.
For C29A, the yeast fitness was 0.631.
In the case of C29A A36C G51A U53C U64C A65U, the yeast fitness is reported as no more than 0.5.
For C29A A36U, the yeast fitness was no more than 0.5.
For C29A A36U A40U C55U G56A U59C, the yeast fitness was no more than 0.5.
C29A A36U G50C C55G C61G showed a yeast fitness of no more than 0.5.
In the case of C29A A37C A40U G63A, the yeast fitness is reported as 0.519.
Variant C29A A37C A45C U47A has a yeast fitness of 0.573.
C29A A37G gave a yeast fitness of 0.545.
In the case of C29A A37G C49A U64C G68A, the yeast fitness is reported as no more than 0.5.
Variant C29A A37U A43C has a yeast fitness of 0.733.
For C29A A37U A65U, the yeast fitness was no more than 0.5.
C29A A37U G38C A40C A43C C46U gave a yeast fitness of 0.599.
For C29A A40C, the yeast fitness was 0.741.
Variant C29A A40U has a yeast fitness of 0.684.
In the case of C29A A40U A45C C46A C49A A57G, the yeast fitness is reported as no more than 0.5.
C29A A42U gave a yeast fitness of 0.632.
For C29A A42U U64C A69C, the yeast fitness was no more than 0.5.
Work on C29A A43C yielded a yeast fitness of 0.748.
C29A A45C C46G G68C showed a yeast fitness of no more than 0.5.
Variant C29A A45C C46U G51A G56A has a yeast fitness of no more than 0.5.
Work on C29A A45C G48C C49G yielded a yeast fitness of no more than 0.5.
With C29A A57C U59A the yeast fitness was 0.55.
For C29A A57G U64A, the yeast fitness was no more than 0.5.
C29A A65G showed a yeast fitness of 0.667.
With C29A A65U the yeast fitness was 0.626.
Variant C29A A65U G67A has a yeast fitness of 0.5.
C29A A69C showed a yeast fitness of 0.679.
Work on C29A A69U yielded a yeast fitness of 0.756.
In the case of C29A A70C, the yeast fitness is reported as 0.635.
C29A A70U showed a yeast fitness of 0.891.
C29A C30A G50A gave a yeast fitness of no more than 0.5.
In the case of C29A C30A G67U, the yeast fitness is reported as 0.667.
C29A C30G G38U showed a yeast fitness of no more than 0.5.
Variant C29A C30U has a yeast fitness of 0.689.
Work on C29A C30U C33G C46U yielded a yeast fitness of no more than 0.5.
For C29A C30U G48A G50A, the yeast fitness was no more than 0.5.
